Data reported in ChEMBL document CHEMBL4402611, “Phenyl(thio)phosphon(amid)ate Benzenesulfonamides as Potent and Selective Inhibitors of Human Carbonic Anhydrases II and VII Counteract Allodynia in a Mouse Model of Oxaliplatin-Induced Neuropathy” (J Med Chem, 2020).
Active and inactive are the calls of the source.

Legend:
Carbonic anhydrase 9 = Carbonic anhydrase 9 (Homo sapiens, UniProt Q16790); test: Inhibition of human recombinant carbonic anhydrase 9 preincubated with enzyme for 1 hr prior to testing by phenol red-based stopped-flow CO2 hydration assay; type: single protein
[1] = biological target: Carbonic anhydrase 5A, mitochondrial (Homo sapiens, UniProt P35218); test: Inhibition of human recombinant carbonic anhydrase 5A preincubated with enzyme for 1 hr prior to testing by phenol red-based stopped-flow CO2 hydration assay
[2] = biological target: Carbonic anhydrase 5B, mitochondrial (Homo sapiens, UniProt Q9Y2D0); test: Inhibition of human recombinant carbonic anhydrase 5B preincubated with enzyme for 1 hr prior to testing by phenol red-based stopped-flow CO2 hydration assay
Carbonic anhydrase 1 = Carbonic anhydrase 1 (Homo sapiens, UniProt P00915); test: Inhibition of human recombinant carbonic anhydrase 1 preincubated with enzyme for 1 hr prior to testing by phenol red-based stopped-flow CO2 hydration assay
Carbonic anhydrase 4 = Carbonic anhydrase 4 (Homo sapiens, UniProt P22748); test: Inhibition of human recombinant carbonic anhydrase 4 preincubated with enzyme for 1 hr prior to testing by phenol red-based stopped-flow CO2 hydration assay
Carbonic anhydrase 7 = Carbonic anhydrase 7 (Homo sapiens, UniProt P43166); test: Inhibition of human recombinant carbonic anhydrase 7 preincubated with enzyme for 1 hr prior to testing by phenol red-based stopped-flow CO2 hydration assay
Carbonic anhydrase 2 = Carbonic anhydrase 2 (Homo sapiens, UniProt P00918); test: Inhibition of human recombinant carbonic anhydrase 2 preincubated with enzyme for 1 hr prior to testing by phenol red-based stopped-flow CO2 hydration assay
Carbonic anhydrase 12 = Carbonic anhydrase 12 (Homo sapiens, UniProt O43570); test: Inhibition of human recombinant carbonic anhydrase 12 preincubated with enzyme for 1 hr prior to testing by phenol red-based stopped-flow CO2 hydration assay
[3] = Stability of compound in PBS buffer measured up to 120 mins by LC-MS/MS analysis; type: physicochemical; details: 2 h
How it was run: (§1)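 Analyte (1 μM final) incubated at 37 °C in PBS, 10 mM HCl (pH 2) or human plasma. Sampling at 0, 30, 60 and 120 min, each in triplicate. Samples were quenched with acetonitrile containing verapamil internal standard, centrifuged and diluted. Read-out was LC–MS/MS with positive ESI and MRM on a PFP column.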

[4] = Stability of compound in aqueous HCl solution at pH 2 measured up to 120 mins by LC-MS/MS analysis; type: physicochemical; details: buffer, pH 2, 2 h; how it was run: as §1
[5] = Stability of compound in human plasma measured up to 120 mins by LC-MS/MS analysis; type: ADME, cell-free; details: 2 h; how it was run: as §1
Mus musculus [6] = test: (§2) Antinociceptive activity in CD-1 albino mouse model of oxaliplatin-induced neuropathic pain assessed as decrease in pain-related behaviour measured as licking latency at 10 to 100 mg/kg, po treated on day 15 post oxaliplatin treatment and measured after 15 to 30 mins post dose by cold plate test; type: functional, organism-based
How it was run: (§3)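 Male CD-1 mice (22–25 g) given oxaliplatin 2.4 mg kg–1 i.p. in 5% glucose on days 1–2, 5–9 and 12–14 (10 injections). On day 15, compounds were suspended in 1% CMC and given once orally. Cold plate held at 4 °C; latency to first hind-paw licking recorded, 30 s cutoff. Readings taken before dosing and at 15, 30, 45 and 60 min after. 12 mice per group over two sets, observers blinded.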

Mus musculus [7] = test: Antinociceptive activity in orally dosed CD-1 albino mouse model of oxaliplatin-induced neuropathic pain assessed as decrease in pain-related behaviour measured as licking latency treated on day 15 post oxaliplatin treatment and measured after 15 to 60 mins post dose by cold plate test; type: functional, organism-based; how it was run: as §3
Mus musculus [8] = test: Antinociceptive activity in CD-1 albino mouse model of oxaliplatin-induced neuropathic pain assessed as decrease in pain-related behaviour measured as licking latency at 100 mg/kg, po treated on day 15 post oxaliplatin treatment and measured after 30 to 45 mins post dose by cold plate test; type: functional, organism-based; how it was run: as §3
Mus musculus [9] = test: as §2, with “at” for “at 10 to”, “15” for “15 to 30”, “test (reference value: 18.1 +/- 0.3 sec)” for “test”; type: functional
[10] = Stability of compound in aqueous HCl solution assessed as half life at pH 2 measured up to 120 mins by LC-MS/MS analysis; type: physicochemical; details: buffer, pH 2, 2 h
How it was run: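 Analyte (1 μM final) incubated at 37 °C in 10 mM aqueous HCl (pH 2), sampled in triplicate at 0, 30, 60 and 120 min. Quenched with acetonitrile containing verapamil internal standard, then quantified by LC–MS/MS with positive-ion MRM. Half-life taken from the degradation profile.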

[11] = Solubility of compound in water; type: physicochemical; details: buffer
Mus musculus [12] = test: Antinociceptive activity in CD-1 albino mouse model of oxaliplatin-induced neuropathic pain assessed as decrease in pain-related behaviour measured as licking latency at 100 mg/kg, po treated on day 15 post oxaliplatin treatment and measured after 30 mins post dose by cold plate test; type: functional, organism-based; how it was run: as §3
Mus musculus [13] = test: Antinociceptive activity in orally dosed CD-1 albino mouse model of oxaliplatin-induced neuropathic pain assessed as decrease in pain-related behaviour measured as licking latency treated on day 15 post oxaliplatin treatment and measured upto 45 mins post dose by cold plate test; type: functional, organism-based; how it was run: as §3
Mus musculus [14] = test: Antinociceptive activity in CD-1 albino mouse model of oxaliplatin-induced neuropathic pain assessed as decrease in pain-related behaviour measured as licking latency at 50 mg/kg, po treated on day 15 post oxaliplatin treatment and measured after 15 to 45 mins post dose by cold plate test; type: functional, organism-based; how it was run: as §3

Carbonic anhydrase 1, sequence (P00915 whole entry): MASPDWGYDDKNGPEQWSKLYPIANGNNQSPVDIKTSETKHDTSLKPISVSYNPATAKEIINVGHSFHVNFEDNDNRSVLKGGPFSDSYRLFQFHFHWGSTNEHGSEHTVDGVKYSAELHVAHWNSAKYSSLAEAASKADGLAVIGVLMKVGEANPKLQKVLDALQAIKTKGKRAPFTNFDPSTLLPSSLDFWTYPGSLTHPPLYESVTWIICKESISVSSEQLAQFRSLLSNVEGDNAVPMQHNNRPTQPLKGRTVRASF
Carbonic anhydrase 5B, mitochondrial, sequence (Q9Y2D0 whole entry): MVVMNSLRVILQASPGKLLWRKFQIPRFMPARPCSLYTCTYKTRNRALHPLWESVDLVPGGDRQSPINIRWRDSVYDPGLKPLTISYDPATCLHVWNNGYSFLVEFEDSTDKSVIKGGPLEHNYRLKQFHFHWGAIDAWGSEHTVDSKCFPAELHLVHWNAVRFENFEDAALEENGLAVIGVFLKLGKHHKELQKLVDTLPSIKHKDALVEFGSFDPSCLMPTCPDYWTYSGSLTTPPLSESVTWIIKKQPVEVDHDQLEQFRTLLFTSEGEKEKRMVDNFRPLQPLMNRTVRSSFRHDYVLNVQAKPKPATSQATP
Carbonic anhydrase 7, sequence (P43166 whole entry): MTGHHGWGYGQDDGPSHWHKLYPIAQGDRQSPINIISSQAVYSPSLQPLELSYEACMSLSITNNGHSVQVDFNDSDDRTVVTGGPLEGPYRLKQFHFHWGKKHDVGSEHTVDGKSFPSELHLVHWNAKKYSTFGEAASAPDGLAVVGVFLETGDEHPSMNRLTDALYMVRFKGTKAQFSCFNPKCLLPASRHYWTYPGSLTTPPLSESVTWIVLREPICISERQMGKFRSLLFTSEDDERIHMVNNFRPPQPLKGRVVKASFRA
Carbonic anhydrase 5A, mitochondrial, sequence (P35218 whole entry): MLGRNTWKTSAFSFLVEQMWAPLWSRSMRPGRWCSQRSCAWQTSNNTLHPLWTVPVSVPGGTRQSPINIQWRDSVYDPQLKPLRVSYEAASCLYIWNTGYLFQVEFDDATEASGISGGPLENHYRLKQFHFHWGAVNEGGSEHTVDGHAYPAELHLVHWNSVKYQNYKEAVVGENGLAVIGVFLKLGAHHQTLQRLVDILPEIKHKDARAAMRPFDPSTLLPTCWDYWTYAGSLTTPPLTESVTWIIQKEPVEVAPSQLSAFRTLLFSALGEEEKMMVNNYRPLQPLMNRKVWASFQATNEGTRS
Carbonic anhydrase 12, sequence (O43570 whole entry): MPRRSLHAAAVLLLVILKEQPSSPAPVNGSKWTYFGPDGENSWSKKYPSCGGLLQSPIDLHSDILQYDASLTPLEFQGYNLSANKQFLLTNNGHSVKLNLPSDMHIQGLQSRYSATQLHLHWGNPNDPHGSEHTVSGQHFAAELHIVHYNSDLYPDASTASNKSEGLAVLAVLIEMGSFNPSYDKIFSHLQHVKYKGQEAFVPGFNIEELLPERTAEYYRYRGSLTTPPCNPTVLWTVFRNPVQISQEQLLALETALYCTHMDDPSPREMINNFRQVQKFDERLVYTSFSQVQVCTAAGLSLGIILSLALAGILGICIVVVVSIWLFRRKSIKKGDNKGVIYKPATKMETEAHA
Carbonic anhydrase 4, sequence (P22748 whole entry): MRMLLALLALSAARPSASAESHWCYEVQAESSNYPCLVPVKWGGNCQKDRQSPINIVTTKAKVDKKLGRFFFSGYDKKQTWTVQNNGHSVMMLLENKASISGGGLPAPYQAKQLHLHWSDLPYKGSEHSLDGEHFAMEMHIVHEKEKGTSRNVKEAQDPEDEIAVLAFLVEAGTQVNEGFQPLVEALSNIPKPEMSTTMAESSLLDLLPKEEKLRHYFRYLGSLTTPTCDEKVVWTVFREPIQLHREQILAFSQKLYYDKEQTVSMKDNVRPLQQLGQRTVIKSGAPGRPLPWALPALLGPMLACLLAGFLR

SMILES | Ki (Carbonic anhydrase 9) [µM] | Ki [1] [µM] | Ki [2] [µM] | Ki (Carbonic anhydrase 1) [µM] | Ki (Carbonic anhydrase 4) [µM] | Ki (Carbonic anhydrase 7) [µM] | Ki (Carbonic anhydrase 2) [µM] | Ki (Carbonic anhydrase 12) [µM] | Stability [3] | Stability [4] | Stability [5] | Activity (Mus musculus [6]) | Activity (Mus musculus [7]) | Activity (Mus musculus [8]) | Time (Mus musculus [9]) [s] | Stability [10] | solubility [11] | Activity (Mus musculus [12]) | Activity (Mus musculus [13]) | Activity (Mus musculus [14])
COP(=O)(Oc1ccc(S(N)(=O)=O)cc1)c1ccccc1 (racemic) | 0.0162 | 0.0517 | 0.0243 | 0.495 | 0.259 | 0.036 | 0.0114 | 0.0472 |  |  |  |  |  |  |  |  |  |  |  | 
CCOP(=O)(Oc1ccc(S(N)(=O)=O)cc1)c1ccccc1 (racemic) | 0.0187 | 0.143 | 0.0401 | 0.398 | 0.425 | 0.0382 | 0.0366 | 0.0224 |  |  |  |  |  |  |  |  |  |  |  | 
NS(=O)(=O)c1ccc(OP(=O)(Nc2ccccc2)c2ccccc2)cc1 (racemic) | 0.0196 | 0.185 | 0.024 | 0.818 | 0.86 | 0.0055 | 0.0024 | 0.0209 | Stable | Stable | Stable | Active |  |  |  |  |  |  |  | 
CCCNP(=O)(Oc1ccc(S(N)(=O)=O)cc1)c1ccccc1 (racemic) | 0.0032 | 0.0852 | 0.0337 | 0.759 | 1.52 | 0.0208 | 0.0262 | 0.0173 |  |  |  |  |  |  |  |  |  |  |  | 
C#CCOP(=O)(Oc1ccc(S(N)(=O)=O)cc1)c1ccccc1 (racemic) |  | 0.0821 | 0.0384 | 0.415 | 1.32 | 0.0122 | 0.0036 | 0.0267 | Stable | Stable | Stable |  | Dose-dependent effect | Active |  |  |  |  |  | 
NP(=O)(Oc1ccc(S(N)(=O)=O)cc1)c1ccccc1 (racemic) | 0.0209 | 0.0413 | 0.0126 | 0.195 | 0.292 | 0.0189 | 0.0179 | 0.0154 |  |  |  |  |  |  |  |  |  |  |  | 
NS(=O)(=O)c1ccc(OP(=O)(Sc2ccccc2)c2ccccc2)cc1 (racemic) | 0.0066 | 0.382 | 0.0287 | 1.63 | 2.63 | 0.0157 | 0.0349 | 0.0392 |  |  |  |  |  |  |  |  |  |  |  | 
NS(=O)(=O)c1ccc(OP(=O)(NCc2ccccc2)c2ccccc2)cc1 (racemic) | 0.0026 | 0.0591 | 0.0687 | 1.71 | 0.644 | 0.0154 | 0.0529 | 0.0197 |  |  |  |  |  |  |  |  |  |  |  | 
NS(=O)(=O)c1ccc(OP(=O)(O)c2ccccc2)cc1 | 0.0261 | 0.0763 | 0.0528 | 0.197 | 0.22 | 0.0161 | 0.0379 | 0.0308 |  |  |  |  |  |  |  |  |  |  |  | 
NS(=O)(=O)c1ccc(OP(=O)(SCc2ccccc2)c2ccccc2)cc1 (racemic) | 0.025 | 0.151 | 0.0584 | 3.26 | 4.46 | 0.0755 | 0.0648 | 0.0213 |  |  |  |  |  |  |  |  |  |  |  | 
CCSP(=O)(Oc1ccc(S(N)(=O)=O)cc1)c1ccccc1 (racemic) | 0.027 | 0.0943 | 0.0967 | 0.727 | 1.39 | 0.0415 | 0.0302 | 0.0341 |  |  |  |  |  |  |  |  |  |  |  | 
NS(=O)(=O)c1ccc(OP(=O)(Oc2ccccc2)c2ccccc2)cc1 (racemic) | 0.0132 | 0.47 | 0.0227 | 0.971 | 2.62 | 0.0314 | 0.0152 | 0.0246 |  |  |  |  |  |  |  |  |  |  |  | 
CC(=O)Nc1nnc(S(N)(=O)=O)s1 [ACETAZOLAMIDE] |  |  |  |  |  |  |  |  |  |  |  |  |  |  | 15.8 |  |  |  |  | 
NS(=O)(=O)c1ccc(OP(=O)(c2ccccc2)N2CCCC2)cc1 (racemic) | 0.0289 | 0.0783 | 0.0256 | 0.242 | 0.308 | 0.0093 | 0.0017 | 0.0581 | Stable |  | Stable |  |  |  |  | Unstable |  |  |  | 
NS(=O)(=O)c1ccc(OP(=O)(Oc2ccc(S(N)(=O)=O)cc2)c2ccccc2)cc1 | 0.0197 | 0.284 | 0.015 | 0.671 | 0.36 | 0.0077 | 0.0032 | 0.0169 | Stable | Stable | Stable |  |  |  |  |  | Insoluble | Active |  | 
NS(=O)(=O)c1ccc(OP(=O)(c2ccccc2)N2CCOCC2)cc1 (racemic) | 0.0111 | 0.0439 | 0.0274 | 0.318 | 0.12 | 0.0305 | 0.0079 | 0.0276 |  |  |  |  |  |  |  |  |  |  |  | 
CN1CCN(P(=O)(Oc2ccc(S(N)(=O)=O)cc2)c2ccccc2)CC1 (racemic) | 0.0619 | 0.164 | 0.0473 | 0.391 | 0.0769 | 0.017 | 0.0091 | 0.0253 | Stable | Stable | Stable | Active |  |  |  |  | Soluble |  |  | 
CC(C)OP(=O)(Oc1ccc(S(N)(=O)=O)cc1)c1ccccc1 (racemic) | 0.0175 | 0.101 | 0.0198 | 0.308 | 1.2 | 0.0062 | 0.0128 | 0.042 | Stable | Stable | Stable |  |  |  |  |  |  |  | Dose-dependent effect | 
CCCCCCCCCCCCSP(=O)(Oc1ccc(S(N)(=O)=O)cc1)c1ccccc1 (racemic) | 0.0512 | 0.642 | 0.225 | 8.35 | 4.16 | 0.101 | 0.234 | 0.0478 |  |  |  |  |  |  |  |  |  |  |  | 
C#CCO[P@](=O)(Oc1ccc(S(N)(=O)=O)cc1)c1ccccc1 |  | 0.108 | 0.0192 | 0.564 | 0.746 | 0.0011 | 0.00078 | 0.0173 |  |  |  |  |  |  |  |  |  |  |  | Active
C#CCO[P@@](=O)(Oc1ccc(S(N)(=O)=O)cc1)c1ccccc1 |  | 0.0665 | 0.0661 | 0.365 | 1.98 | 0.0713 | 0.0564 | 0.0492 |  |  |  |  |  |  |  |  |  |  |  | inactive
CCN(CC)P(=O)(Oc1ccc(S(N)(=O)=O)cc1)c1ccccc1 (racemic) | 0.0195 | 0.107 | 0.0491 | 0.521 | 0.371 | 0.0135 | 0.0175 | 0.0468 |  |  |  |  |  |  |  |  |  |  |  | 
COCCOP(=O)(Oc1ccc(S(N)(=O)=O)cc1)c1ccccc1 (racemic) | 0.0121 | 0.0593 | 0.0672 | 0.78 | 1.64 | 0.025 | 0.0285 | 0.0357 |  |  |  |  |  |  |  |  |  |  |  | 
